Jurkat NFkB inh = inhibitors of induced NF-kB luciferase reporter, primary screen, TCR NF-kB activation inhibitor project, cell-based, luminescence, uHTS | Jurkat, PMA/ionomycin-induced NF-kB luciferase reporter | inhibition, % at 4 µM | 330,000 tested, 0.53% active; in the data active means inhibition above about 50%
CRFR2-BP antag = antagonists of CRF-BP/CRF-R2 complex, primary screen, cell-based, HEK293, calcium dye fluorescence, uHTS; AID 588475, 2011; 350,000 tested, 0.59% active; inhibition, % at 11.8 µM; CRF-induced calcium fluorescence;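 active means inhibition of the ligand-induced calcium signal above about 50% at the single tested concentration, limit read from the data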
UPR CHOP act = activators of apoptotic CHOP UPR arm, primary screen, cell-based, CHO-CHOP luciferase reporter, luminescence, uHTS | UPR activation; percent of tunicamycin response over DMSO baseline | activation, % at 10 µM | 330,000 tested, 0.34% active;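 active means at 10 µM dose, activation of 40% or more, normalized to positive control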;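 further: 100% = tunicamycin at 10 µg/mL and 0% = DMSO alone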
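measured by = luciferase luminescence | assay system = CHO-CHOP cells, stable luciferase reporter of PERK-eIF2a-CHOP signalling | amount = 500 reporter cells seeded per well | timing = 6 h compound exposure at 37 °C after overnight seeding | controls = positive tunicamycin 10 µg/mL, negative DMSO alone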
UPR XBP1 act = activators of adaptive XBP1 UPR arm, primary screen, cell-based, CHO-XBP1 luciferase reporter, luminescence, uHTS; activation, % at 20 µM; IRE1-XBP1 UPR activation; percent of tunicamycin response, DMSO as zero; 330,000 tested, 0.33% active;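 active means versus positive control, 20 µM dose yields 30% or more activation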;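 further: 100% = tunicamycin at 10 µg/mL and 0% = DMSO only wells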
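incubation = overnight seeding at 37 °C, 6 h compound treatment at 37 °C | assay system = CHO-XBP1 cells stably carrying IRE1-XBP1-driven luciferase reporter | input = 1000 cells per well | detection = luciferase luminescence | dosing = single point, 20 µM final compound, 1% DMSO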
697 NFkB inh = inhibitors of PMA/ionomycin-induced NF-kB reporter, 697 cells, primary screen, B-cell NF-kB inhibitor project, cell-based, luminescence, uHTS | 697 B-cell NF-kB luciferase reporter, 16 h | inhibition, % at 4 µM | 330,000 tested, 0.33% active | AID 435022, 2010; in the data active means inhibition above about 35%
Jurkat NFkB conf = PMA/ionomycin-induced NF-kB reporter inhibitors, Jurkat retest, confirmation, T-cell NF-kB inhibitor project, cell-based, luminescence, single concentration | shares compounds with Jurkat NFkB inh | inhibition, % at 4 µM | Jurkat NF-kB luciferase, 16 h | 2,700 tested, 27% active | AID 435020, 2010;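 active means inhibition reaching about 45% at 4 µM in either replicate, limit read from the data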;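 further: plate controls were PMA/ionomycin stimulated DMSO wells for no effect and unstimulated DMSO wells for full effect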
697 NFkB conf = PMA/ionomycin-induced NF-kB reporter inhibitors, 697 retest, confirmation, B-cell NF-kB inhibitor project, cell-based, luminescence, single concentration | shares compounds with 697 NFkB inh | 697 B-cell NF-kB luciferase, 16 h | inhibition, % at 4 µM | 2,000 tested, 35% active; in the data active means inhibition mostly above about 28%, no sharp cut-off; inactive means mostly below about 22%
* hit, by the source's call; i = inactive; nt = no result given. This is a sample that favours compounds with a hit; in the whole collection about 1.8% have one here.

SMILES | Jurkat NFkB inh | CRFR2-BP antag | UPR CHOP act | UPR XBP1 act | 697 NFkB inh | Jurkat NFkB conf | 697 NFkB conf
CS(=O)(=O)N(CC(=O)Nc1cccc(Br)c1)Cc1ccccc1 | 7.1 | 4.8 | 2.4 | -0.1 | -14.1 | nt | nt
CSC(=Nc1ccccc1)N=C(SCc1ccccc1)N(C)C | nt | -67.1 | nt | nt | nt | nt | nt
O=C(N=c1nc2ccccn2s1)c1ccccc1 | -191.1 | -8.9 | -5.4 | -5.5 | -323.6 | -72.2 | -303.8
COc1ccc(OCc2cccc(C(=O)O)c2)cc1 | 87.6* | 3.2 | -11.2 | -13.9 | 80.4* | 88.0* | 70.8*
COc1ccc(-c2c[n+]3c(n2-c2ccc(C)cc2)CCCCC3)cc1 | 79.3* | 2.5 | 2.2 | -1.7 | 51.0* | 60.9* | 65.2*
COc1ccccc1N1CCN(C(=O)c2ccc3noc(-c4ccccc4)c3c2)CC1 | nt | 14.9 | nt | nt | nt | nt | nt
CCC(=O)Nc1ccc2oc(-c3cccc(C)c3)nc2c1 | -126.6 | -20.2 | -4.7 | -3.8 | -317.0 | nt | -395.4
COc1cc([C@@H]2c3cc4c(cc3[C@H](O)[C@H]3COC(=O)[C@H]23)OCO4)cc(OC)c1OC | 72.5* | 9.5 | 0.1 | 5.7 | -326.8 | 62.3* | -96.4
Cc1ccc(-c2nnc(-c3ccccc3Br)o2)cc1 | -129.0 | 2.2 | 4.3 | -9.3 | -276.8 | nt | -281.2
CCOc1ccc(NC(=O)Nc2cccc(C(=O)O)c2)cc1 | 82.4* | 1.3 | -8.9 | -8.5 | 81.5* | 79.8* | 77.0*
CCCCNc1ncnc2c1cnn2-c1ccc(Cl)cc1 | -24.8 | -31.5 | 2.9 | 4.5 | -307.9 | nt | -324.4
CC(C)(C)OC(=O)N(Cc1ccccc1)Cc1ccccc1OCc1ccc(NC(=O)C2CCC2)cc1 | nt | 1.0 | nt | nt | nt | nt | nt
O=C(CCN1C(=O)NC2(CCCC2)C1=O)Nc1ccc(-c2nc3ccccc3s2)cc1 | -180.6 | -13.4 | -2.0 | -2.7 | -264.1 | -80.5 | -332.3
Cc1ccc(-c2nc3c(Cl)cc(Cl)cc3c(=O)n2O)cc1 | -7.4 | 18.9 | 0.1 | -3.5 | -3.7 | nt | nt
O=C(Nc1ccc(Cl)cn1)c1ccc2c(Cl)c3c(nc2c1)CCC3 | -157.3 | 0.0 | 7.3 | 9.3 | -168.3 | -93.0 | nt
Cc1cc(C)cc(NC(=O)c2cc(C)n(Cc3cccs3)c2C)c1 | 92.5* | 3.0 | 8.4 | 1.5 | -291.1 | 96.8* | -73.8
CCOC(=O)c1sc2nc(-c3ccccc3)ccc2c1N | -296.0 | 16.3 | 3.4 | -1.5 | -335.9 | -79.5 | -187.8
O=C(/C=C/Nc1ccc(F)cc1F)c1ccc(Br)cc1 | -166.9 | -3.0 | 3.6 | -2.1 | -255.2 | -30.0 | -62.3
CCOc1ccc(-n2c(-c3ccc(OC)cc3)c[n+]3c2CCCCC3)cc1 | 73.0* | 0.2 | 0.2 | 2.7 | 56.8* | 58.2* | 65.0*
CCCCCc1ccc(OCCC[n+]2ccccc2)c(CCCCC)c1 | 62.7* | -14.8 | 0.2 | 4.8 | 60.1* | 54.9* | 56.7*
CCN(Cc1ccccc1)c1ccc(/C=C(\C#N)c2ccccn2)cc1 | -165.4 | 1.4 | 6.5 | -0.8 | -270.7 | -89.8 | -221.4
Oc1ccccc1C=NNc1nc2ccccc2s1 | nt | -8.0 | nt | nt | nt | nt | nt
CC(C)(C)C(=O)N1CCN(c2ccnc3cc(Cl)ccc23)CC1 | 12.7 | 7.8 | -0.1 | -3.9 | 18.0 | nt | nt
Cc1ccc2c(c1)N(C(=O)CCC(=O)NCc1ccccn1)CC(C)O2 (centres undefined) | 12.2 | 7.7 | -1.9 | -2.5 | 11.8 | nt | nt
CC(C)(C)OC(=O)C[C@H]1C/C=C\C[C@H](CC(=O)NCCO)C(=O)N2CCC[C@@H]2COC1=O | -8.7 | 4.6 | 0.0 | -0.9 | 4.5 | nt | nt
C=CCNc1nc(-c2ccc(Cl)cc2)cs1 | -156.6 | 11.1 | 3.9 | -2.5 | -150.8 | -27.2 | nt
Cc1cc2[nH]c(=O)c(=O)[nH]c2cc1S(=O)(=O)N1CCC(C)CC1 | 2.6 | -3.2 | -0.3 | -1.2 | 18.5 | nt | nt
C(=N\Nc1nc2ccccc2s1)/c1ccco1 | -159.7 | -7.0 | -0.3 | -4.0 | -296.9 | -99.6 | -245.4
COC(=O)c1[nH]c2ccc(C)cc2c1NC(=O)CCN1CCN(C2CCCCC2)CC1 | -4.9 | nt | 1.4 | -1.1 | -34.8 | nt | nt

Assay outcomes as filed in PubChem BioAssay.
